Measured values taken from ChEMBL document CHEMBL1128436, “Synthesis and biological evaluation of a new series of sterols as potential hypocholesterolemic agents” (1995).
Active and inactive are the calls of the source. The rule behind the calls is not given here.

How the values were obtained:
[1] = system: CHO; assay: Capability of derepressing the transcription of SV40 promoter in CHO cells by luciferase assay; NA= Not active within the test range 0-20 ug/mL; format: functional, cell-based; settings: Cricetulus griseus
Summary of the method: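 Counter-screen in CHO clone SV40/LN9, with luciferase driven by the SV40 promoter. Confluent monolayers were given compound at 0.30-20 μg/mL for 24 h in serum-free albumin assay medium, triplicate wells. Lysates were read for luciferase peak luminescence, normalized to lysate protein.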

[2] = system: Cricetinae gen. sp.; assay: Total serum cholesterol level with relative to the control value (425(58)) in hamsters at a dose of 0.2% of diet for 1 week; format: functional, Cricetulus griseus
[3] = target: Low-density lipoprotein receptor (Homo sapiens) (UniProt P01130); assay: (§1) Capability of derepressing the transcription of Low density lipoprotein receptor promoter in the presence of 25-hydroxycholesterol in CHO cells measured as maximum activity at 20 ug/mL; format: cell-based
Chain of Low-density lipoprotein receptor (Homo sapiens) (P01130 whole entry, the tested form may be a part): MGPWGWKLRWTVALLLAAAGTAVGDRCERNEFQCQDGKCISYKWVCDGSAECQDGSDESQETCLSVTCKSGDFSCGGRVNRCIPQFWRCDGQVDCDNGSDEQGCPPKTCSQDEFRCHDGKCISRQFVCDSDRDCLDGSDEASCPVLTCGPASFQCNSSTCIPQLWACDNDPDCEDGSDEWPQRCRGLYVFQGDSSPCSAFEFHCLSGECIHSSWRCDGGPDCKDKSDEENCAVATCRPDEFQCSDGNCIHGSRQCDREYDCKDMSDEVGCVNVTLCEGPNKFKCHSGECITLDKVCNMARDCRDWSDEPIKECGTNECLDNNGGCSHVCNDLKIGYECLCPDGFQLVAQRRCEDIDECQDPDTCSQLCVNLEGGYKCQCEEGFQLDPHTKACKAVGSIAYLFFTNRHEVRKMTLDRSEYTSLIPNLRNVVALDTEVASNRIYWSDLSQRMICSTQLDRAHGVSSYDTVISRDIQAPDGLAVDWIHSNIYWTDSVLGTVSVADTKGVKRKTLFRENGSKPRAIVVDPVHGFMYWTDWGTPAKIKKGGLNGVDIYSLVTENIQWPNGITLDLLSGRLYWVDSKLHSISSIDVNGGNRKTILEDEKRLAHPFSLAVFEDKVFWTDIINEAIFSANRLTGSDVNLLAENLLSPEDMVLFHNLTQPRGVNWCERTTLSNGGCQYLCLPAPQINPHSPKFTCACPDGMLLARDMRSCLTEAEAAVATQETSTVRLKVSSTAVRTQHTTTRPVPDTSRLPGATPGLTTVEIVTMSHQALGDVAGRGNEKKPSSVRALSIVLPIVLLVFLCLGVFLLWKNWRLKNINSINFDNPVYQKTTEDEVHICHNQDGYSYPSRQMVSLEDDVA
Summary of the method: (§2)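 Stably transfected CHO clone S27/B30 (LDL receptor promoter fused to firefly luciferase), grown to confluence (2-3 days, 37 °C, 5% CO2). Then 24 h in serum-free assay medium (DMEM/Ham's F-12 3:1, 0.5% bovine albumin) with 25-hydroxycholesterol 0.5 μg/mL plus compound at 0.30-20 μg/mL from ethanol stock, triplicate wells. Lysate luciferase peak light per μg protein (Coomassie). EC30 = concentration giving 30% rise over control. MA = % specific induction at 20 μg/mL.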

[4] = target: Low-density lipoprotein receptor (Homo sapiens) (UniProt P01130); assay: Capability of derepressing the transcription of human Low density lipoprotein receptor promoter in the presence of 25-hydroxycholesterol in CHO cells by luciferase assay; format: cell-based; summary of the method: as §2
[5] = species on record: Mesocricetus auratus; assay: Serum cholesterol level change relative to the control value (425(58)) in hamsters at a dose of 0.2% of diet for 1 week
[6] = system: Cricetinae gen. sp.; assay: Total serum cholesterol level with relative to the control value (333(23)) in hamsters at a dose of 0.2% of diet for 1 week; format: functional, Cricetulus griseus
[7] = species on record: Mesocricetus auratus; assay: Serum cholesterol level change relative to the control value (333(23)) in hamsters at a dose of 0.2% of diet for 1 week
[8] = system: CHO; assay: In vitro [1-14C]-acetate]-cholesterol biosynthesis inhibition assay (14CACBI) in CHO cells; neg = Negative :no effect on biosynthesis of cholesterol; format: functional, cell-based; settings: Cricetulus griseus
Summary of the method: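 Confluent CHO cells in replicate 100 mm dishes were held 20 h in assay medium without 25-hydroxycholesterol, with ethanol vehicle (0.5% v/v) or compound at 20 μg/mL. [1-14C]acetate was then added (final 1 μCi/mL) for 4 h more. Cells were scraped and sonicated, lipids separated, and the cholesterol band scraped and counted by scintillation.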

[9] = system: Cricetinae gen. sp.; assay: Total serum cholesterol level with relative to the control value (313(24)) in hamsters at a dose of 0.2% of diet for 1 week; format: functional, Cricetulus griseus
[10] = species on record: Mesocricetus auratus; assay: Serum cholesterol level change relative to the control value (313(24)) in hamsters at a dose of 0.2% of diet for 1 week
[11] = target: Low-density lipoprotein receptor (Homo sapiens) (UniProt P01130); assay: Capability of derepressing the transcription of human Low density lipoprotein receptor promoter in the presence of 25-hydroxycholesterol in CHO cells by luciferase assay; NA= Not active within the test range 0-20 ug/mL; format: cell-based; summary of the method: as §2
[12] = species on record: Mesocricetus auratus; assay: Serum cholesterol level changes with relative to the control value (313(24)) in hamsters at a dose of 0.2% of diet for 1 week
[13] = system: Cricetinae gen. sp.; assay: Total serum cholesterol level with relative to the control value (274(23)) in hamsters at a dose of 0.2% of diet for 1 week; format: functional, Cricetulus griseus
[14] = system: Cricetinae gen. sp.; assay: Total serum cholesterol level with relative to the control value (306(27) in hamsters at a dose of 0.2% of diet for 1 week; format: functional, Cricetulus griseus
[15] = system: Cricetinae gen. sp.; assay: Total serum cholesterol level with relative to the control value (320(14)) in hamsters at a dose of 0.2% of diet for 1 week; format: functional, Cricetulus griseus
[16] = system: Cricetinae gen. sp.; assay: Total serum cholesterol level with relative to the control value (366(24)) in hamsters at a dose of 0.2% of diet for 1 week; format: functional, Cricetulus griseus
[17] = system: Cricetinae gen. sp.; assay: Total serum cholesterol level with relative to the control value (383(13)) in hamsters at a dose of 0.2% of diet for 1 week; format: functional, Cricetulus griseus
[18] = system: Cricetinae gen. sp.; assay: Serum cholesterol level changes with relative to the control value (425(58)) in hamsters at a dose of 0.2% of diet for 1 week; format: functional, Cricetulus griseus
[19] = system: Cricetinae gen. sp.; assay: Serum cholesterol level change relative to the control value (274(23)) in hamsters at a dose of 0.2% of diet for 1 week; format: functional, Cricetulus griseus
[20] = species on record: Mesocricetus auratus; assay: Serum cholesterol level change relative to the control value (320(14)) in hamsters at a dose of 0.2% of diet for 1 week
[21] = species on record: Mesocricetus auratus; assay: Serum cholesterol level change relative to the control value (366(24)) in hamsters at a dose of 0.2% of diet for 1 week
[22] = species on record: Mesocricetus auratus; assay: Serum cholesterol level change relative to the control value (383(13)) in hamsters at a dose of 0.2% of diet for 1 week
[23] = species on record: Mesocricetus auratus; assay: Serum cholesterol level change relative to the control value (306(27)) was calculated.i n hamsters at a dose of 0.2% of diet for 1 week
[24] = species on record: Mesocricetus auratus; assay: Serum cholesterol level change relative to the control value (306(27)) in hamsters at a dose of 0.2% of diet for 1 week
[25] = species on record: Mesocricetus auratus; assay: Serum cholesterol level changes with relative to the control value (333(23)) in hamsters at a dose of 0.2% of diet for 1 week
[26] = system: Cricetinae gen. sp.; assay: Total serum cholesterol level with relative to the control value [383(13)] in hamsters at a dose of 0.2% of diet for 1 week; format: functional, Cricetulus griseus
[27] = species on record: Mesocricetus auratus; assay: Serum cholesterol level change relative to the control value [383(13)] in hamsters at a dose of 0.2% of diet for 1 week
[28] = target: Low-density lipoprotein receptor (Homo sapiens) (UniProt P01130); assay: as §1; format: functional, cell-based; summary of the method: as §2
[29] = target: Low-density lipoprotein receptor (Homo sapiens) (UniProt P01130); assay: Luciferase activity (LDLR/Luc) expressed as light units/microg assayed in LMB the percentage specific light induction of agent over the control at concentration of 20 ug/mL was determined in vitro.; summary of the method: as §2

| SMILES | Activity [1] | MA [3] [%] | EC30 [4] [µM] | Activity [8] | Total cholesterol [9] [mg/dL] | other results |
| --- | --- | --- | --- | --- | --- | --- |
| C=C(Cl)C[C@H]1C2CC[C@H]3[C@@H]4CC[C@H]([C@H](C)CC[C@@H](CC)C(C)C)[C@@]4(C)CC[C@@H]3[C@@]2(C)CC[C@H]1O (stereo partly specified) | inactive | 120 | 4.2 | – | – | Total cholesterol [2]: 241 mg/dL; Relative change [5]: -43% |
| C=C(C)C[C@H]1C2CC[C@H]3[C@@H]4CC[C@H]([C@H](C)CC[C@@H](CC)C(C)C)[C@@]4(C)CC[C@@H]3[C@@]2(C)CC[C@H]1O (stereo partly specified) | inactive | 165 | 3.1 | – | – | Total cholesterol [6]: 196 mg/dL; Relative change [7]: -41% |
| C=CC[C@@H]1C[C@@]2(C)C(CC[C@H]3[C@@H]4CC[C@H]([C@H](C)CCCC(C)C)[C@@]4(C)CC[C@@H]32)C[C@@H]1O (stereo partly specified) | inactive | 60 | 41 | Negative | 209 | Relative change [10]: -33% |
| CC(C)CCC[C@@H](C)[C@H]1CC[C@H]2[C@@H]3CCC4[C@H](Cc5ccccc5)[C@H](O)CC[C@]4(C)[C@H]3CC[C@]12C (stereo partly specified) | inactive | 44 | 32 | Negative | 202 | Relative change [10]: -35% |
| C=CC[C@H]1C2CC[C@H]3[C@@H]4CC[C@H]([C@H](C)CC[C@@H](CC)C(C)C)[C@@]4(C)CC[C@@H]3[C@@]2(C)CC[C@H]1O (stereo partly specified) | inactive | 95 | 8.2 | – | – | Total cholesterol [6]: 217 mg/dL; Relative change [7]: -35% |
| C=CC[C@H]1C2CC[C@H]3[C@@H]4CC[C@H]([C@H](C)CCCC(C)C)[C@@]4(C)CC[C@@H]3[C@@]2(C)CC[C@@H]1O (stereo partly specified) | – | – | – | – | 198 | EC30 [11]: inactive; Relative change [12]: -37% |
| C=CC[C@H]1C2CC[C@H]3[C@@H]4CC[C@H]([C@H](C)CCCC(C)C)[C@@]4(C)CC[C@@H]3[C@@]2(C)CC[C@H]1O (stereo partly specified) | inactive | 127 | 2.9 | Negative | 167 | Total cholesterol [13]: 188 mg/dL; Total cholesterol [14]: 151 mg/dL; Total cholesterol [15]: 168 mg/dL; Total cholesterol [6]: 199 mg/dL; Total cholesterol [16]: 174 mg/dL; Total cholesterol [17]: 197 mg/dL; Total cholesterol [2]: 213 mg/dL; Relative change [18]: -50%; Relative change [19]: -31%; Relative change [10]: -47%; Relative change [20]: -47%; Relative change [7]: -40%; Relative change [21]: -53%; Relative change [22]: -49%; Relative change [23]: -51% |
| CCC[C@H]1C2CC[C@H]3[C@@H]4CC[C@H]([C@H](C)CCCC(C)C)[C@@]4(C)CC[C@@H]3[C@@]2(C)CC[C@H]1O (stereo partly specified) | inactive | 48 | 38 | Negative | – | Total cholesterol [14]: 222 mg/dL; Relative change [24]: -27% |
| CC(C)CCC[C@@H](C)[C@H]1CC[C@H]2[C@@H]3CCC4[C@H](Cc5ccc(F)cc5)[C@H](O)CC[C@]4(C)[C@H]3CC[C@]12C (stereo partly specified) | inactive | 80 | 17 | – | – | Total cholesterol [16]: 181 mg/dL; Relative change [21]: -50% |
| C=CC[C@H]1C2=CCC3C(CC[C@@]4(C)C3CC[C@@H]4[C@H](C)CCCC(C)C)[C@@]2(C)CC[C@H]1O (stereo partly specified) | inactive | 96 | 3.5 | Negative | – | Total cholesterol [14]: 163 mg/dL; Relative change [24]: -47% |
| C=C(Cl)C[C@H]1C2CC[C@H]3[C@@H]4CC[C@H]([C@H](C)CCCC(C)C)[C@@]4(C)CC[C@@H]3[C@@]2(C)CC[C@H]1O (stereo partly specified) | inactive | 141 | 1.8 | – | – | Total cholesterol [6]: 200 mg/dL; Relative change [25]: -40% |
| CC(C)CCC[C@@H](C)[C@H]1CC[C@H]2[C@@H]3CCC4[C@H](Cc5ccc(Br)cc5)[C@H](O)CC[C@]4(C)[C@H]3CC[C@]12C (stereo partly specified) | inactive | 57 | 6 | – | – | Total cholesterol [13]: 160 mg/dL; Relative change [19]: -42% |
| CC(C)CCC[C@@H](C)[C@H]1CC[C@H]2[C@@H]3CCC4[C@H](C/C=C/Cl)[C@H](O)CC[C@]4(C)[C@H]3CC[C@]12C (stereo partly specified) | inactive | 169 | 2 | Negative | – | Total cholesterol [6]: 185 mg/dL; Relative change [7]: -44% |
| CC(C)CCC[C@@H](C)[C@H]1CC[C@H]2[C@@H]3CCC4[C@H](Cc5ccc(I)cc5)[C@H](O)CC[C@]4(C)[C@H]3CC[C@]12C (stereo partly specified) | inactive | 80 | 2.8 | Negative | – | Total cholesterol [26]: 240 mg/dL; Relative change [27]: -37% |
| CC(C)CCC[C@@H](C)[C@H]1CC[C@H]2[C@@H]3CCC4[C@H](C/C=C\Cl)[C@H](O)CC[C@]4(C)[C@H]3CC[C@]12C (stereo partly specified) | – | – | – | – | – | Total cholesterol [2]: 316 mg/dL; EC30 [11]: inactive; Relative change [5]: -26% |
| Cc1ccc(C[C@H]2C3CC[C@H]4[C@@H]5CC[C@H]([C@H](C)CCCC(C)C)[C@@]5(C)CC[C@@H]4[C@@]3(C)CC[C@H]2O)cc1 (stereo partly specified) | inactive | – | 35 | – | – | Total cholesterol [2]: 283 mg/dL; MA [28]: 45%; Relative change [5]: -33% |
| C/C=C/C[C@H]1C2CC[C@H]3[C@@H]4CC[C@H]([C@H](C)CCCC(C)C)[C@@]4(C)CC[C@@H]3[C@@]2(C)CC[C@@H]1O (stereo partly specified) | – | – | – | – | 245 | EC30 [11]: inactive; Relative change [12]: -22% |
| C/C=C/C[C@H]1C2CC[C@H]3[C@@H]4CC[C@H]([C@H](C)CCCC(C)C)[C@@]4(C)CC[C@@H]3[C@@]2(C)CC[C@H]1O (stereo partly specified) | inactive | – | 11 | Negative | 210 | MA [29]: 86%; Relative change [12]: -33% |
